According to ChEMBL document CHEMBL1155223, “2-Phenylpyrazolo[4,3-d]pyrimidin-7-one as a new scaffold to obtain potent and selective human A3 adenosine receptor antagonists: new insights into the receptor-antagonist recognition” (J Med Chem, 2009):

Key:
[1] = molecular target: T1, Adenosine receptor A3 (Homo sapiens) (UniProt P0DMS8); assay: Inhibition of [125I]AB-MECA binding to human cloned adenosine A3 receptor expressed in CHO cells at 1 uM after 120 mins by scintillation counting; assay type: cell-based
T1 sequence (whole entry): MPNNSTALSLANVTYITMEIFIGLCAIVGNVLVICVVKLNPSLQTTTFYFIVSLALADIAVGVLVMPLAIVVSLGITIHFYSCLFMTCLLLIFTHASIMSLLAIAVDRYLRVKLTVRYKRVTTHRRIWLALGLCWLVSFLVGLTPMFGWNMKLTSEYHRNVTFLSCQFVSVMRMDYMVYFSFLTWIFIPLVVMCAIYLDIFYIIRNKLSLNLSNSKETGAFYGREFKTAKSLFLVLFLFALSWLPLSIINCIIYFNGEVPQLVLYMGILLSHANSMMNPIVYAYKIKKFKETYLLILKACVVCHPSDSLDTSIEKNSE
Method in brief: (§1)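 hA3 CHO membranes (50 μg protein) incubated with [125I]AB-MECA 0.5 nM in 50 mM Tris-HCl, 10 mM MgCl2, 1 mM EDTA, pH 7.4, 120 min at 4 °C; six to eight ligand concentrations. Nonspecific binding with 1 μM AB-MECA. Ki via Cheng–Prusoff, mean ± SEM of four assays in duplicate; percent inhibition given at 1 μM.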

[2] = molecular target: T2, Adenosine receptor A1 (Homo sapiens) (UniProt P30542); assay: Inhibition of [125I]DPCPX binding to human cloned adenosine A1 receptor expressed in CHO cells at 1 uM after 120 mins by scintillation counting; assay type: cell-based; settings: in the assay text read “[3H]DPCPX” for “[125I]DPCPX”
T2 sequence (whole entry): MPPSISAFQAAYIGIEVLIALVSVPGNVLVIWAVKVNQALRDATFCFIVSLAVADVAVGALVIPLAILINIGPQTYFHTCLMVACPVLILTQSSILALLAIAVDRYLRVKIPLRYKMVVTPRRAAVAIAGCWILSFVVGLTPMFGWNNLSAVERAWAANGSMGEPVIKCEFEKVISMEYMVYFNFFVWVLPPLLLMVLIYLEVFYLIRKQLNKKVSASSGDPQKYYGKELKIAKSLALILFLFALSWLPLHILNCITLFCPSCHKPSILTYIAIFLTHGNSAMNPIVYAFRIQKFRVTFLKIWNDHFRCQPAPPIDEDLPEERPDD
Method in brief: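 Membranes from hA1 CHO (50 μg protein) with [3H]DPCPX 1 nM, 50 mM Tris-HCl pH 7.4, 120 min at 25 °C; nonspecific binding defined by 10 μM CHA. Percent inhibition at 1 μM test compound.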

[3] = molecular target: Adenosine receptor A2a (Homo sapiens) (UniProt P29274); assay: Inhibition of [125I]Z241385 binding to human cloned adenosine A2A receptor expressed in CHO cells at 1 uM after 120 mins by scintillation counting; assay type: cell-based
[4] = molecular target: T3, Adenosine receptor A2b (Homo sapiens) (UniProt P29275); assay: Antagonist activity at human adenosine A2B receptor expressed in CHO cells assessed as inhibition of NECA-stimulated [3H]cAMP production at 1 uM by scintillation counting; assay type: functional, cell-based
T3 sequence (whole entry): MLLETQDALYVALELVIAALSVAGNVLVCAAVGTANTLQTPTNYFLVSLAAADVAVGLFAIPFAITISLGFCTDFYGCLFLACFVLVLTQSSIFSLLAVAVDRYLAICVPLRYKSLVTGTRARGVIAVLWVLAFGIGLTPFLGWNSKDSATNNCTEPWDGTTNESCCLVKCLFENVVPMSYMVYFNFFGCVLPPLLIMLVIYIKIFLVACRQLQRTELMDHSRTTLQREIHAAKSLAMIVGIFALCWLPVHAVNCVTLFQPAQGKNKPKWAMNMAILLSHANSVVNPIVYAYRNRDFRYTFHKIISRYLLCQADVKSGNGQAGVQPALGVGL
Method in brief: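 Suspended CHO cells stably expressing hA2B (1 × 10⁶ cells/assay) in buffer with adenosine deaminase 2 IU/mL and Ro 20-1724, preincubated 10 min at 37 °C, pH 7.4. Stimulated with NECA 200 nM; compound at 1 μM; percent inhibition reported. Stopped with cold 6% TCA, ether-extracted, cAMP quantified by [3H]cAMP competition with beef adrenal binding protein.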

[5] = molecular target: T1, Adenosine receptor A3 (Homo sapiens); settings: CHO, 1 uM
[6] = molecular target: T4, Adenosine receptor A3 (Homo sapiens, UniProt P0DMS8); assay: Antagonist activity at human cloned adenosine A3 receptor expressed in CHO cells assessed as inhibition of Cl-IB-MECA-inhibited [3H]cAMP production by scintillation counting; assay type: functional, cell-based
T4 sequence (P0DMS8 whole entry): T1 sequence (whole entry)
Method in brief: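 hA3-transfected CHO cells (1 × 10⁶ cells/assay), preincubated 10 min at 37 °C with adenosine deaminase 2 IU/mL plus Ro 20-1724, pH 7.4; forskolin 1 μM and Cl-IB-MECA 100 nM present. Stopped with cold 6% TCA; cAMP measured by [3H]cAMP binding-protein competition. IC50 from sigmoid nonlinear regression, mean ± SEM of four experiments; single-point data at 1 μM as percent inhibition.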

[7] = molecular target: T4, Adenosine receptor A3; assay: Displacement of [125I]AB-MECA from human cloned adenosine A3 receptor expressed in CHO cells after 120 mins by scintillation counting; assay type: cell-based; method in brief: as §1

Adenosine receptor A2a (Homo sapiens), sequence (P29274 whole entry): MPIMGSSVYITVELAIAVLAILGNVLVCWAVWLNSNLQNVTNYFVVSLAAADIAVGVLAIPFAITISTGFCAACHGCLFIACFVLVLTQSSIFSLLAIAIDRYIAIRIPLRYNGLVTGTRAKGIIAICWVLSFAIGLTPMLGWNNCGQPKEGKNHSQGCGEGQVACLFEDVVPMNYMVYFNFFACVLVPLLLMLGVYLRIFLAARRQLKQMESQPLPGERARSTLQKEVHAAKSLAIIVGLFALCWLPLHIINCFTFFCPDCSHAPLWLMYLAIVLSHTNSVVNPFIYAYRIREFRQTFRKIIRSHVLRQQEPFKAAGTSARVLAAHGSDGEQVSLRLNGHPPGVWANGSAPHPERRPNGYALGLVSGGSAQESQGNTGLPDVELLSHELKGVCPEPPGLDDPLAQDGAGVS

inhibition [1] [%]	inhibition [2] [%]	inhibition [3] [%]	inhibition [4] [%]	inhibition [5] [%]	IC50 [6] [nM]	Ki [7] [nM]	Structure (SMILES)
16	1	1	5				COc1ccc(-n2cc3nc(-c4ccccc4)[nH]c(=O)c3n2)cc1
5				2			Nc1nc(NCCc2ccc(O)cc2)nc2nc(-c3ccco3)nn12
	4	1	2		354	72	Cc1cccc(-n2cc3nc(C)[nH]c(=O)c3n2)c1
	1	1	3		725	185	O=c1[nH]cnc2cn(-c3ccccc3)nc12
	9	1	2		87	16	Cc1nc2cn(-c3ccccc3)nc2c(=O)[nH]1
	1	1	4		46	10	Cc1ccc(-n2cc3nc(C)[nH]c(=O)c3n2)cc1
	1	1	5		63	14	CCc1nc2cn(-c3ccc(OC)cc3)nc2c(=O)[nH]1
10	22	10	4				O=c1[nH]c(-c2ccccc2)nc2cn(-c3ccccc3)nc12
	2	1	3		270	54	COc1ccc(-n2cc3nc[nH]c(=O)c3n2)cc1
	10	1	4		850	250	COc1ccc(-n2cc3nc(Cc4ccccc4)[nH]c(=O)c3n2)cc1
	11	1	4	6		900	O=c1[nH]c(Cc2ccccc2)nc2cn(-c3ccccc3)nc12
12	4	5	2				O=c1[nH]c(=O)c2nn(-c3ccccc3)cc2[nH]1
	5	1	2		5.2	1.2	COc1ccc(-n2cc3nc(C)[nH]c(=O)c3n2)cc1
	11	6	1		245	52	CCc1nc2cn(-c3ccccc3)nc2c(=O)[nH]1
